Experimental data taken from ChEMBL document CHEMBL1126061, “Cyclic RGD peptide analogues as antiplatelet antithrombotics” (J Med Chem, 1992).
*1 amine or outer side, *2 acyl side, *3 side chain or, on linkers, in order; H or OH if unused. Where a SMILES comes first, the peptide text is derived from it. Bridges are numbered along the chain shown (N, C = ends). [ ]: non-standard residue; d: D form. Cys(O)(CH2CO) = O=C([C@H](C[S+]([O-])CC(=O)[*:3])N[*:1])[*:2]; X1 = C[C@@H](O)[C@@H](C(=O)[*:2])N(c1cccc(CC[*:3])c1)[*:1]; X2 = C[C@H](O)[C@H](C(=O)[*:2])N(c1cccc(CC[*:3])c1)[*:1]

Target: Integrin alpha-IIb/beta-3 (Homo sapiens, UniProt P05106+P08514)
Test: The compound was tested for the inhibition of fibrinogen receptor
Type: protein-complex assay
Method in brief: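 Solid-phase ELISA: human fibrinogen (10 µg/mL) coated, BSA-blocked; samples plus purified human platelet GPIIbIIIa (40 µg/mL) incubated 1 h at room temperature. Bound receptor detected with anti-GPIIbIIIa antibody AP3 (1 µg/mL, 1 h), then goat anti-mouse HRP (1 h); OPD/H2O2 at pH 5, stopped with H2SO4, absorbance 492-405 nm. IC50 from four-parameter fit; n ≥ 3.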

Sequence of Integrin alpha-IIb/beta-3 (P05106 27-788 limits assumed): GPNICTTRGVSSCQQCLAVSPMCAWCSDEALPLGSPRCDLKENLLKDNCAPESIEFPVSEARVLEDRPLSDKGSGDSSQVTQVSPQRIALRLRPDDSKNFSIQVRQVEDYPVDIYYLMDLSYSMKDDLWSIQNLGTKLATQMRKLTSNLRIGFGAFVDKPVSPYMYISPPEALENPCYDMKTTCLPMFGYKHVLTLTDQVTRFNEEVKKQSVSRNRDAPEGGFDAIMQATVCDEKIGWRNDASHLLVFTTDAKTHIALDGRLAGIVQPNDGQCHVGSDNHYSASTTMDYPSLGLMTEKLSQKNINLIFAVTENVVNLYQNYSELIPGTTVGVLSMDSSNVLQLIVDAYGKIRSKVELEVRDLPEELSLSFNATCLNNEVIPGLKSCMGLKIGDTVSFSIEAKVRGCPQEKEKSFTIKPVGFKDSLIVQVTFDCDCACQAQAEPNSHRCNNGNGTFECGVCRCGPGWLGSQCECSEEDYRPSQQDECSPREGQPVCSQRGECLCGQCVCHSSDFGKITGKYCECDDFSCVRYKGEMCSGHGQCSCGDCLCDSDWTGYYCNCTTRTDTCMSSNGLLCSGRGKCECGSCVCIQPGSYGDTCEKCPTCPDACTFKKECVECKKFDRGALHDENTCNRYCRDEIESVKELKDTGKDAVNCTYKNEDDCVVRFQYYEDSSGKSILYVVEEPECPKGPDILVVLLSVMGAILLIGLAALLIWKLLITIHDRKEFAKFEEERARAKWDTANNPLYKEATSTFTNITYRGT
Sequence of Integrin alpha-IIb/beta-3 (P08514 32-887 limits assumed): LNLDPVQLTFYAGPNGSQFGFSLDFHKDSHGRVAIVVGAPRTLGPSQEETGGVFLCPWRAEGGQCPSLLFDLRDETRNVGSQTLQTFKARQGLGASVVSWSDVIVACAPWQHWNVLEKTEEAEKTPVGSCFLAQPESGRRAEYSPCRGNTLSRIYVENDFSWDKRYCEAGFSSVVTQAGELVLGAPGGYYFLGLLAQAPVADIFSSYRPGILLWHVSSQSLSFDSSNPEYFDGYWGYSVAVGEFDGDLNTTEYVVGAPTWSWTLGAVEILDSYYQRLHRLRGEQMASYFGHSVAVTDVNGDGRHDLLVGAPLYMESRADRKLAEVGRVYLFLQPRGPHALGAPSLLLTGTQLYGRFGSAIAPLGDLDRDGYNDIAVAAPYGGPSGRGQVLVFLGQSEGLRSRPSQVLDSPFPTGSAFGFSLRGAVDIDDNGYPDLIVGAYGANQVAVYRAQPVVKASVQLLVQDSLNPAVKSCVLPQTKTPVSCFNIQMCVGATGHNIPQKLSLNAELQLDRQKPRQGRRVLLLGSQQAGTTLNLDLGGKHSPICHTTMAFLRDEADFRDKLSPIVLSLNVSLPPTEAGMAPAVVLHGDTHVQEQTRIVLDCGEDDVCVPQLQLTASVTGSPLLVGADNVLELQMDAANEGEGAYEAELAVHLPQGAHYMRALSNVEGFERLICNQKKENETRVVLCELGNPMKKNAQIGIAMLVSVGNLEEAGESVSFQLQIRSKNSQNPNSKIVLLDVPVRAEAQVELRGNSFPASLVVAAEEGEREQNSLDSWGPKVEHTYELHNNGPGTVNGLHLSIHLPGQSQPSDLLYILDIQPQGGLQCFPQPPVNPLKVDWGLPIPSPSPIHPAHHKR
Sequence of Integrin alpha-IIb/beta-3 (P08514 891-1039 limits assumed): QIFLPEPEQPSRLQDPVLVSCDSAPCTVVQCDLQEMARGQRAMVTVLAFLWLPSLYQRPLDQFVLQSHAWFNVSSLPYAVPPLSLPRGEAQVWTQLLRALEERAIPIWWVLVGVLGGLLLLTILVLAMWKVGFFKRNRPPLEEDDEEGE

| IC50 | Compound |
| --- | --- |
| 7 nM | N=C(N)NCCC[C@@H]1NC(=O)[C@H](Cc2ccccc2)NC(=O)CSC[C@@H](C(=O)O)NC(=O)[C@H](CC(=O)O)NC(=O)CNC1=O |
| 180 nM | N=C(N)NCCC[C@@H]1NC(=O)CNC(=O)C(c2ccc(C(F)(F)F)cc2)SC[C@@H](C(=O)O)NC(=O)[C@H](CC(=O)O)NC(=O)CNC1=O (stereo in doubt; 22A) |
| 2.7 nM | N=C(N)NCCC[C@@H]1NC(=O)CNC(=O)C(c2ccccc2C(F)(F)F)SC[C@@H](C(=O)O)NC(=O)[C@H](CC(=O)O)NC(=O)CNC1=O (stereo in doubt; 20B) |
| 29 nM | N=C(N)NCCC[C@@H]1NC(=O)CNC(=O)[C@@H](Cc2ccccc2)SC[C@@H](C(=O)O)NC(=O)[C@H](CC(=O)O)NC(=O)CNC1=O |
| 11.5 nM | N=C(N)NCCC[C@@H]1NC(=O)CNC(=O)C(c2ccc3ccccc3c2)SC[C@@H](C(=O)O)NC(=O)[C@H](CC(=O)O)NC(=O)CNC1=O (stereo in doubt; 21A) |
| 4 nM | N=C(N)NCCC[C@@H]1NC(=O)CNC(=O)C(c2ccc(C(F)(F)F)cc2)SC[C@@H](C(=O)O)NC(=O)[C@H](CC(=O)O)NC(=O)CNC1=O (stereo in doubt; 22B) |
| 75 nM | N=C(N)NCCC[C@@H]1NC(=O)CNC(=O)CCSC[C@@H](C(=O)O)NC(=O)[C@H](CC(=O)O)NC(=O)CNC1=O |
| 5 nM | N=C(N)NCCC[C@@H]1NC(=O)CNC(=O)C(c2ccc(-c3ccccc3)cc2)SC[C@@H](C(=O)O)NC(=O)[C@H](CC(=O)O)NC(=O)CNC1=O (stereo in doubt; 19A) |
| 14 nM | N=C(N)NCCC[C@@H]1NC(=O)CNC(=O)[C@H](Cc2ccccc2)SC[C@@H](C(=O)O)NC(=O)[C@H](CC(=O)O)NC(=O)CNC1=O |
| 4 nM | N=C(N)NCCC[C@@H]1NC(=O)[C@H](Cc2c[nH]c3ccccc23)NC(=O)CSC[C@@H](C(=O)O)NC(=O)[C@H](CC(=O)O)NC(=O)CNC1=O |
| 25 nM | N=C(N)NCCC[C@@H]1NC(=O)[C@H](CC(=O)O)NC(=O)CSC[C@@H](C(=O)O)NC(=O)[C@H](CC(=O)O)NC(=O)CNC1=O |
| 22 nM | N=C(N)NCCC[C@@H]1NC(=O)[C@@H](CO)NC(=O)CSC[C@@H](C(=O)O)NC(=O)[C@H](CC(=O)O)NC(=O)CNC1=O |
| 5.4 nM | CCCC1SC[C@@H](C(=O)O)NC(=O)[C@H](CC(=O)O)NC(=O)CNC(=O)[C@H](CCCNC(=N)N)NC(=O)CNC1=O (stereo in doubt; 23B) |
| 2.5 nM | C[C@@H]1NC(=O)CSC[C@@H](C(=O)O)NC(=O)[C@H](CC(=O)O)NC(=O)CNC(=O)[C@H](CCCNC(=N)N)NC1=O ({CH2CO}-ARGDC-OH; thioether N-5) |
| 23 nM | N=C(N)NCCC[C@@H]1NC(=O)CNC(=O)C(c2ccccc2C(F)(F)F)SC[C@@H](C(=O)O)NC(=O)[C@H](CC(=O)O)NC(=O)CNC1=O (stereo in doubt; 20A) |
| 21 nM | CCCC1SC[C@@H](C(=O)O)NC(=O)[C@H](CC(=O)O)NC(=O)CNC(=O)[C@H](CCCNC(=N)N)NC(=O)CNC1=O (stereo in doubt; 23A) |
| 19 nM | N=C(N)NCCC[C@@H]1NC(=O)c2cccc(c2)CSC[C@@H](C(=O)O)NC(=O)[C@H](CC(=O)O)NC(=O)CNC1=O |
| 9.5 nM | C[C@H]1NC(=O)CSC[C@@H](C(=O)O)NC(=O)[C@H](CC(=O)O)NC(=O)CNC(=O)[C@H](CCCNC(=N)N)NC1=O ({CH2CO}-[dA]RGDC-OH; thioether N-5) |
| 1.4 nM | N=C(N)NCCC[C@@H]1NC(=O)CNC(=O)C(c2cccc3ccccc23)SC[C@@H](C(=O)O)NC(=O)[C@H](CC(=O)O)NC(=O)CNC1=O (stereo in doubt; 17B) |

Second part, the molecule before the results:

| Compound | IC50 |
| --- | --- |
| NCCCC[C@@H]1NC(=O)CSC[C@@H](C(=O)O)NC(=O)[C@H](CC(=O)O)NC(=O)CNC(=O)[C@H](CCCN=C(N)N)NC1=O | 7.5 nM |
| N=C(N)NCCC[C@@H]1NC(=O)[C@@H](CCCN)NC(=O)CSC[C@@H](C(=O)O)NC(=O)[C@H](CC(=O)O)NC(=O)CNC1=O | 31 nM |
| NC(=O)CC[C@H]1NC(=O)CSC[C@@H](C(=O)O)NC(=O)[C@H](CC(=O)O)NC(=O)CNC(=O)[C@H](CCCN=C(N)N)NC1=O | 110 nM |
| N=C(N)NCCC[C@@H]1NC(=O)[C@H](CCC(N)=O)NC(=O)CSC[C@@H](C(=O)O)NC(=O)[C@H](CC(=O)O)NC(=O)CNC1=O | 43 nM |
| N=C(N)NCCC[C@@H]1NC(=O)[C@H](Cc2ccc(O)cc2)NC(=O)C[S+]([O-])C[C@@H](C(=O)O)NC(=O)[C@H](CC(=O)O)NC(=O)CNC1=O (stereo in doubt; 70B) | 4.8 nM |
| CC(C)[C@H](NC(=O)[C@H](CC(=O)O)NC(=O)CNC(=O)[C@H](CCCN=C(N)N)NC(=O)CN)C(=O)O (H-GRGDV-OH) | 30 nM |
| N=C(N)NCCC[C@@H]1NC(=O)CNC(=O)CS(=O)(=O)C[C@@H](C(=O)O)NC(=O)[C@H](CC(=O)O)NC(=O)CNC1=O | 18 nM |
| C[C@@H]1NC(=O)C[S+]([O-])C[C@@H](C(=O)O)NC(=O)[C@H](CC(=O)O)NC(=O)CNC(=O)[C@H](CCCN=C(N)N)NC1=O (stereo in doubt; 68B) | 4.7 nM |
| N=C(N)NCCC[C@@H]1NC(=O)[C@H](CC(N)=O)NC(=O)C[S+]([O-])C[C@@H](C(=O)O)NC(=O)[C@H](CC(=O)O)NC(=O)CNC1=O (stereo in doubt; 67A) | 6 nM |
| C[C@@H]1NC(=O)C[S+]([O-])C[C@@H](C(=O)O)NC(=O)[C@H](CC(=O)O)NC(=O)CNC(=O)[C@H](CCCN=C(N)N)NC1=O (stereo in doubt; 68A) | 1.6 nM |
| N=C(N)NCCC[C@@H]1NC(=O)[C@@H](Cc2ccc(O)cc2)NC(=O)C[S+]([O-])C[C@@H](C(=O)O)NC(=O)[C@H](CC(=O)O)NC(=O)CNC1=O (stereo in doubt; 69B) | 40 nM |
| C[C@@H](O)[C@@H]1Nc2cccc(c2)CCSC[C@@H](C(=O)O)NC(=O)[C@H](CC(=O)O)NC(=O)CNC(=O)[C@H](CCCN=C(N)N)NC1=O (H-[X1]RGDC-OH; thioether 1-5) | 1.7 nM |
| N=C(N)NCCC[C@@H]1NC(=O)[C@@H](CC(N)=O)NC(=O)CSC[C@@H](C(=O)O)NC(=O)[C@H](CC(=O)O)NC(=O)CNC1=O ({CH2CO}-[dN]RGDC-OH; thioether N-5) | 35 nM |
| CC(C)(C)C[C@H]1NC(=O)CSC[C@@H](C(=O)O)NC(=O)[C@H](CC(=O)O)NC(=O)CNC(=O)[C@H](CCCN=C(N)N)NC1=O | 22 nM |
| CC(C)(C)C[C@@H]1NC(=O)CSC[C@@H](C(=O)O)NC(=O)[C@H](CC(=O)O)NC(=O)CNC(=O)[C@H](CCCNC(=N)N)NC1=O | 3.6 nM |
| N=C(N)NCCC[C@@H]1NC(=O)[C@@H]2CCCN2C(=O)CSC[C@@H](C(=O)O)NC(=O)[C@H](CC(=O)O)NC(=O)CNC1=O ({CH2CO}-PRGDC-OH; thioether N-5) | 1 nM |
| CSCC[C@@H]1NC(=O)CSC[C@@H](C(=O)O)NC(=O)[C@H](CC(=O)O)NC(=O)CNC(=O)[C@H](CCCNC(=N)N)NC1=O | 4 nM |

| Compound | IC50 |
| --- | --- |
| CC(C)C[C@@H]1NC(=O)CSC[C@@H](C(=O)O)NC(=O)[C@H](CC(=O)O)NC(=O)CNC(=O)[C@H](CCCNC(=N)N)NC1=O | 3 nM |
| C[C@@H](O)[C@@H]1NC(=O)C[S+]([O-])C[C@@H](C(=O)O)NC(=O)[C@H](CC(=O)O)NC(=O)CNC(=O)[C@H](CCCN=C(N)N)NC1=O (stereo in doubt; 71A) | 1.8 nM |
| N=C(N)NCCC[C@@H]1NC(=O)[C@H](CC(N)=O)NC(=O)CSC[C@@H](C(=O)O)NC(=O)[C@H](CC(=O)O)NC(=O)CNC1=O ({CH2CO}-NRGDC-OH; thioether N-5) | 2.7 nM |
| NCC(=O)N[C@@H](CCCN=C(N)N)C(=O)NCC(=O)N[C@@H](CC(=O)O)C(=O)N[C@@H](CC(=O)O)C(=O)O (H-GRGDD-OH) | 231 nM |
| C[C@H](O)[C@H]1Nc2cccc(c2)CCSC[C@@H](C(=O)O)NC(=O)[C@H](CC(=O)O)NC(=O)CNC(=O)[C@H](CCCN=C(N)N)NC1=O (H-[X2]RGDC-OH; thioether 1-5) | 7 nM |
| CC(C)[C@@H]1NC(=O)CSC[C@@H](C(=O)O)NC(=O)[C@H](CC(=O)O)NC(=O)CNC(=O)[C@H](CCCN=C(N)N)NC1=O | 2 nM |
| N=C(N)NCCC[C@@H]1NC(=O)[C@H](CC(=O)O)NC(=O)C[S+]([O-])C[C@@H](C(=O)O)NC(=O)[C@H](CC(=O)O)NC(=O)CNC1=O (stereo partly drawn) (DRGD[Cys(O)(CH2CO)]-OH; lactam N-5) | 6 nM |
| CC(=O)NCC(=O)N[C@@H](CCCNC(=N)N)C(=O)NCC(=O)N[C@@H](CC(=O)O)C(=O)N[C@H](C(=O)O)C(C)C (Ac-GRGDV-OH) | 12 nM |
| CCC1SC[C@@H](C(=O)O)NC(=O)[C@H](CC(=O)O)NC(=O)CNC(=O)[C@H](CCCN=C(N)N)NC(=O)CNC1=O (stereo in doubt; 25B) | 6 nM |
| N=C(N)NCCC[C@@H]1NC(=O)[C@H](Cc2ccc(O)cc2)NC(=O)C[S+]([O-])C[C@@H](C(=O)O)NC(=O)[C@H](CC(=O)O)NC(=O)CNC1=O (stereo in doubt; 70A) | 1.5 nM |
| CSCC[C@H]1NC(=O)CSC[C@@H](C(=O)O)NC(=O)[C@H](CC(=O)O)NC(=O)CNC(=O)[C@H](CCCNC(=N)N)NC1=O | 28 nM |
| CCC1SC[C@@H](C(=O)O)NC(=O)[C@H](CC(=O)O)NC(=O)CNC(=O)[C@H](CCCN=C(N)N)NC(=O)CNC1=O (stereo in doubt; 25A) | 20 nM |
| N=C(N)NCCC[C@@H]1NC(=O)CCNC(=O)CSC[C@@H](C(=O)O)NC(=O)[C@H](CC(=O)O)NC(=O)CNC1=O | 12 nM |
| NCCC[C@@H]1NC(=O)CSC[C@@H](C(=O)O)NC(=O)[C@H](CC(=O)O)NC(=O)CNC(=O)[C@H](CCCN=C(N)N)NC1=O | 5.6 nM |
| C[C@@H](O)[C@@H]1NC(=O)C[S+]([O-])C[C@@H](C(=O)O)NC(=O)[C@H](CC(=O)O)NC(=O)CNC(=O)[C@H](CCCN=C(N)N)NC1=O (stereo in doubt; 71B) | 10 nM |
| N=C(N)NCCC[C@@H]1NC(=O)[C@@H](Cc2c[nH]cn2)NC(=O)CSC[C@@H](C(=O)O)NC(=O)[C@H](CC(=O)O)NC(=O)CNC1=O | 6.8 nM |
| C[C@H](O)[C@H]1NC(=O)CSC[C@@H](C(=O)O)NC(=O)[C@H](CC(=O)O)NC(=O)CNC(=O)[C@H](CCCN=C(N)N)NC1=O | 11.6 nM |
